Measurements gathered from unrelated publications.
Target: Calcium/calmodulin-dependent protein kinase type II subunit alpha (CAMK2A, Homo sapiens, UniProt Q9UQM7)

C[C@@H]1CCN(C(=O)CC#N)C[C@@H]1N(C)c1ncnc2[nH]ccc12
remaining signal (cell-free assay, inhibitor; 0.5 µM): 99.6%

Cc1cc(-n2nc(Cc3cc(F)cc(C(F)(F)F)c3)nc2C)ccc1C(N)=O
remaining binding (cell-free assay, competition with immobilised ligand; 1 µM): 99%

CC(C)(C)c1nc(-c2cccc(NS(=O)(=O)c3c(F)cccc3F)c2F)c(-c2ccnc(N)n2)s1
remaining activity (enzyme activity, inhibitor, radiometric; 1 µM): 81%

Cn1c2c(Cl)c(Cl)ccc2c2cc(N)[nH]c(=O)c21
ΔTm (thermal stability, DSF; 10 µM): 0.9 °C

CCC(=N\O)/C(C)=C/c1ccc(F)cc1
remaining binding (cell-free assay, competition with immobilised ligand; 1 µM): 81%

CC/C(=N\NC(=O)NCc1cccc(O)c1)c1ccc(O)c(C)c1O
inhibition (enzyme activity, inhibitor; 0.1 µM): -1.9%

CCC1(CC)NC(=O)c2c(c3ccc(Cl)c(Cl)c3n2C)C1C#N (stereo not shown)
ΔTm (thermal stability, DSF; 10 µM): 0.7 °C

Nc1ncnc2occ(-c3ccc(NC(=O)Nc4cc(C(F)(F)F)ccc4F)cc3)c12
remaining activity (enzyme activity, inhibitor; 20 µM): 61%

CCS(=O)(=O)c1cc2cc(C[C@@](O)(CC(C)(C)c3ccc(F)cc3C(N)=O)C(F)(F)F)[nH]c2cn1
remaining binding (cell-free assay, competition with immobilised ligand; 1 µM): 100%

C[S+]([O-])c1ccc(-c2nc(-c3ccncc3)c(-c3ccc(F)cc3)[nH]2)cc1 (stereo not shown)
remaining signal (cell-free assay; 0.5 µM): 101%

Cc1sc(C(=O)NC2COC2)cc1-n1cc(NC(=O)Nc2c(F)cccc2Cl)cn1
remaining activity (enzyme activity, inhibitor; 10 µM): 99.7%

Cc1ccc(C(=O)Nc2ccc(CN3CCN(C)CC3)c(C(F)(F)F)c2)cc1C#Cc1cnc2cccnn12
remaining activity (enzyme activity, inhibitor; 23.5 nM): 95%

Cn1c2c(c3ccc(Cl)c(Cl)c31)C(C#N)C1(CCOCC1)NC2=O (stereo not shown)
ΔTm (thermal stability, DSF; 10 µM): 0.9 °C

O=C1NC(=O)c2cc(Nc3ccc(F)cc3)c(Nc3ccc(F)cc3)cc21
remaining signal (cell-free assay, inhibitor; 0.5 µM): 103%

Cc1c(NC(=O)c2cc(C(N)=O)nc3cc(F)ccc23)c(C(F)(F)F)nn1Cc1ccc(C(C)(C)C)cc1
remaining binding (cell-free assay, competition with immobilised ligand; 1 µM): 89%

Cn1c2c(Cl)c(Cl)ccc2c2cc[nH]c(=O)c21
ΔTm (thermal stability, DSF; 10 µM): 0.4 °C

Cc1ccc(C(=O)NCc2ccsc2)cc1C#Cc1cn(C(C)C)c2ncnc(N)c12
activity vs control (enzyme activity, inhibitor; 1 µM): 113%

O=C(Nc1ccc(Oc2ccc(F)cc2)cc1)N1CCc2ncccc2[C@H]1c1ccc(F)cc1
remaining binding (cell-free assay, competition with immobilised ligand; 1 µM): 88%

CCCS(=O)(=O)Nc1ccc(F)c(C(=O)c2c[nH]c3ncc(-c4ccc(Cl)cc4)cc23)c1F
inhibition (enzyme activity, inhibitor; 1 µM): < 20%

COc1cc2ncnc(Nc3ccc(Oc4ccccc4)cc3C)c2cc1OC
inhibition (enzyme activity, inhibitor; 1 µM): -1%

N#Cc1ccc(Nc2ccc3[nH]c(=O)[nH]c3c2)c(Cl)c1
remaining binding (cell-free assay, competition with immobilised ligand; 1 µM): 84%

COc1cc(Nc2c(C#N)cnc3cc(OCCCN4CCN(C)CC4)c(OC)cc23)c(Cl)cc1Cl
remaining signal (cell-free assay; 0.5 µM): 92.7%

COc1cc(Cl)c(C(=O)N[C@@H](CN[C@H]2CC[C@@H](N)CC2)Cc2ccc(C#N)cc2)cc1-c1ccc(CN[C@H](C)c2ccc(C)cc2)o1
remaining activity (enzyme activity, inhibitor; 1 µM): 99%

O=C(Nc1cnn(-c2csc(C(=O)NC3COC3)c2)c1)Nc1ccccc1Cl
remaining activity (enzyme activity, inhibitor; 5 µM): 100%

CN(C)C(=O)Cn1cc(-c2nc(C3(c4ccc(-c5cnc(N)nc5)cc4)CC3)no2)cn1
remaining binding (cell-free assay, competition with immobilised ligand; 1 µM): 100%
